“Also recorded” adds a separate entry of the source. Where two headings read alike, the source gives them in different places.
Experiments:
Assay type in all cases: biochemical
human TDP1 [1] = molecular target: T1, human TDP1 (Homo sapiens, UniProt Q9NUW8); test: Reversibility of inhibition by preincubation and rapid dilution; conditions: for Recovery of the uninhibited control rate: after preincubation with compound for 1 h, rapid dilution; for Reversibility of inhibition: preincubation at 10X IC50 for 1 h, 100-fold dilution
T1 sequence (Q9NUW8 whole entry): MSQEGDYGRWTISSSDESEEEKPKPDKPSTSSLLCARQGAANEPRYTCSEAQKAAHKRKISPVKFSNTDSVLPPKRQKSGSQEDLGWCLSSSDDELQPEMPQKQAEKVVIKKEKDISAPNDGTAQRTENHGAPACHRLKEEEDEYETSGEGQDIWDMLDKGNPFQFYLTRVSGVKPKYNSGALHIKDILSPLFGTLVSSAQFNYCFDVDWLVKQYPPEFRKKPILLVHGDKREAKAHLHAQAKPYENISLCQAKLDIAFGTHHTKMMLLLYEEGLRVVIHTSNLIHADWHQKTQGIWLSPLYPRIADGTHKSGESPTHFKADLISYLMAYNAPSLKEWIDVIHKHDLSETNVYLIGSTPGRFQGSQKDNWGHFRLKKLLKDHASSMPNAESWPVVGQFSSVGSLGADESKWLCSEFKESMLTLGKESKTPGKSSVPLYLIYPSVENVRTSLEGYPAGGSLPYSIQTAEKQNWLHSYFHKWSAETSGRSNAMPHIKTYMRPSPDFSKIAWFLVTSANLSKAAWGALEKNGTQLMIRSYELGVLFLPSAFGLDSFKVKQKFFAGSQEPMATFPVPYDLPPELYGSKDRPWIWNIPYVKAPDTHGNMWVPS

human TDP1 [2] = molecular target: T1, human TDP1; test: Mechanism of inhibition, substrate/inhibitor matrix
Outline: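 Full-length TDP1 was preincubated with test compound on ice for 1 h. Then eosin/TAMRA FRET substrate was added, […] twofold dilutions from 2.25 to 0.035 μM, with three inhibitor levels plus a no-inhibitor control. Final TDP1 was 500 pM in PBS pH 8.0 buffer. Eosin fluorescence (ex 525/em 545 nm) was read over about 1 h at 28 °C. Rate versus substrate data were fitted to competitive, noncompetitive (pure and mixed) and uncompetitive models, with the best fit chosen by Akaike's Information Criterion.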

human TDP1 [3] = molecular target: T1, human TDP1; test: Continuous FRET assay, IC50 determination of inhibitors of TDP1
[4] = 500 pM TDP1, 1.5 μM FRET substrate, 1 h preincubation

## CC(C)=CCC12OC1(O)C(=O)c1c(O)cccc1C2=O (centres unmarked) [2,3-epoxy-8-hydroxy-lapachol]
Human TDP1 [1]
  Recovery of the uninhibited control rate: 90%
  Reversibility of inhibition: fully reversible
Human TDP1 [2]; inhibitor at 0, 6.6, 20 and 60 μM, Akaike's Information Criterion
  Mechanism of inhibition: mixed-type noncompetitive mechanism
Human TDP1 [2]; read-out: Kie (inhibition constant for TDP1 alone), mixed noncompetitive model
  Ki: 40.9 ± 14.1 µM

## O=C(O)C1=CC(=C(c2ccc(O)c(C(=O)O)c2)c2ccc(O)c(C(=O)O)c2)C=CC1=O [Aurintricarboxylic acid, reference compound]
Human TDP1 [1]
  Recovery of the uninhibited control rate: 90%

## CC(=O)Oc1ccc2ccc(=O)oc2c1OC(C)=O [Daphnetin diacetate]
Human TDP1 [3]
  IC50: 1.1 ± 0.2 µM

## C[C@@]12CCC(=O)c3coc(c31)C(=O)c1cc3c(O)ccc(OS(=O)(=O)O)c3cc12.[Na+] [Halenaquinol sulfate]
Human TDP1 [1]
  Reversibility of inhibition: irreversibly inhibited TDP1; also recorded: irreversibly inhibiting TDP1
Human TDP1 [3]; [4]
  IC50: 24 ± 1.1 µM

## C[C@@]12CCC(=O)c3coc(c31)C(=O)c1cc3c(cc12)C(=O)C=CC3=O [Halenaquinone]
Human TDP1 [1]
  Reversibility of inhibition: irreversibly inhibited TDP1; also recorded: irreversibly inhibiting TDP1
Human TDP1 [1]; listed as Halenoquinone
  Reversibility of inhibition: irreversible inhibition
Human TDP1 [3]; [4]
  IC50: 26 ± 1 µM

## C[C@H](O)C#CC#CC#CC#CCCCCCCCC(=O)O [Minquartynoic acid]
Human TDP1 [3]
  IC50: 52 ± 1 µM

## C[C@@]12CCCc3coc(c31)C(=O)c1cc3c(cc12)C(=O)C=CC3=O [Xestoquinone]
Human TDP1 [3]
  IC50: 93 ± 1.1 µM

## COC[C@H]1OC(=O)c2coc3c2[C@@]1(C)C1=C(C3=O)[C@@H]2CCC(=O)[C@@]2(C)C[C@H]1OC(C)=O [wortmannin, reference compound]
Human TDP1 [3]; concentrations up to 500 μM
  Inhibition of TDP1: unable to inhibit TDP1; also recorded: did not inhibit TDP1
